Sampled rows, rich in hits. Any-hit rate of the full collection: about 2.9%.
Rev-erbA mod: modulates human Rev-erb alpha binding to DNA. AID 1259318. hit rate 0.79% among 370,000. Rev-erbα–FITC-DNA binding, fluorescence polarization, 90 min. activity, % at 10 µM;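 active means activity above about 14%, limit read from the data; passing the limit was not always enough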;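 further: 0% = DMSO wells with 35 nM protein and 100% = DMSO wells with 750 nM protein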
Target sequence (P20393 whole entry, looked up): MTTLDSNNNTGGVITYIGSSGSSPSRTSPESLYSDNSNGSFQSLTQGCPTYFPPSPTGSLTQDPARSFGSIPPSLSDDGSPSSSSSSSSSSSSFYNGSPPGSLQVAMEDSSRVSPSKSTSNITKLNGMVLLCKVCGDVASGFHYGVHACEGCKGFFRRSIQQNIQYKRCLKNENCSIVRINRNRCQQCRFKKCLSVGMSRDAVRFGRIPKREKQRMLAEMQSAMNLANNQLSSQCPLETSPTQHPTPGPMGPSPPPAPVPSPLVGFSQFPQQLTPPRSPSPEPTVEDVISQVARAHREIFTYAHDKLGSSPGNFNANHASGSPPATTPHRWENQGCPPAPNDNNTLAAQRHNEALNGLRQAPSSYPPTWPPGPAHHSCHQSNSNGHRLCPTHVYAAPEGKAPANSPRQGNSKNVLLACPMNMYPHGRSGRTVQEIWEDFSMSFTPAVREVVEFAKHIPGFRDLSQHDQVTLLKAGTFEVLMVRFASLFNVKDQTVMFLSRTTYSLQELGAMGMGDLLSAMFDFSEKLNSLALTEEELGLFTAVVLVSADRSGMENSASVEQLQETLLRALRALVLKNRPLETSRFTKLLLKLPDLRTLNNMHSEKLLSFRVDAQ
T cruzi repl: blocks replication of Trypanosoma cruzi; T. cruzi beta-gal in NIH3T3, luminescence, 90 h; inhibition, % (concentration not given with the values); hit rate 1.4% among 300,000;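 active means mean inhibition across valid replicates above about 55%, limit read from the data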;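 further: signal also drops with host cell toxicity which is not excluded here; 0% = plate median of DMSO wells and 100% = zero luminescence signal; higher percent means less beta-gal luminescence so fewer parasites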
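System: mouse NIH/3T3 fibroblasts infected with β-gal-expressing T. cruzi Tulahuen C4 / Input: NIH/3T3 cells, 5,000 per well / Buffer or medium: Low-serum DMEM with 2% FBS / Probe or stimulus: 5000 reporter trypomastigotes per well / Schedule: ≥90 h infection period, 3 h prior cell attachment / Measured by: GalScreen luminescence, 60 min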
iPSC survival up: enhancers of human iPSC single-cell survival | hiPSC single-cell survival, ATPlite luminescence; 100% = ROCK inhibitor wells, 0% = DMSO | survival enhancement, % at 20 µM | hit rate 0.044% among 360,000 | AID 602274; in the data active means survival enhancement above about 18%;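 further: cells exposed to compounds for 16 hours before the ATP read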
PG9 Ab binder: PG9 antibody binding by small molecule; TR-FRET gp120-PG9 antibody binding; inhibition, % at 6.7 µM; hit rate 0.43% among 360,000; in the data active means inhibition above about 8.5%
TAG inh: reduces triacylglycerol accumulation in H9c2 cells | AID 651582 | inhibition, % at 12.5 µM | Nile Red lipid (TAG) fluorescence; cells loaded with 200 µM oleic acid | hit rate 0.66% among 230,000;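 active means pattern-corrected inhibition of lipid staining of at least 50% with the nuclear-stain viability signal not falling by more than 50%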;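 further: 0% = DMSO wells and 100% = triacsin C control wells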
beta cell repl: inducers of beta-cell replication in MIN6 cells. MIN6 cells proliferation, ATPlite luminescence, 48 h; cells starved in 0.2% serum; 100% = growth in 10% serum. proliferation, % at 10 µM. AID 2380. hit rate 0.29% among 330,000;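 active means compounds whose signal lies at least 3.5 SD above the mean of all wells on their plate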;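 further: 0% = DMSO-treated cells in low-serum medium and 100% = 10% serum control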
The depositor's hits bear a star; . = no result given; ! = not active in a repeat.

SMILES	Rev-erbA mod	T cruzi repl	iPSC survival up	PG9 Ab binder	TAG inh	beta cell repl
CCOc1ccc(NC(=O)c2c(NC(=O)CNCCN3CCOCC3)sc3c2CCC3)cc1	2	61*	0	-2	33	-7
Cc1ccccc1Cn1c(O)c(N=NC(=S)Nc2ccccc2F)c2ccccc21	7	36	1	0	29	-6
Cc1c(Cl)cccc1NC(=S)N(Cc1cccnc1)Cc1ccccc1Cl	-1	75*	-1	0	-8	-4
O=C(Cn1cnc2cc([N+](=O)[O-])ccc2c1=O)Nc1ccc(Br)cc1	4	68*	0	0	0	-4
Cc1ccc(OCC(=O)N/N=C/c2ccc([N+](=O)[O-])o2)cc1	4	66*	-1	0	.	-4
COC(=O)c1cc(Br)c(=O)n(-c2ccccn2)c1	-1	-10	-2	1	-1	-1
c1ccc(Cn2nnnc2C(c2ccncc2)N2CCOCC2)cc1 (centres undefined)	-1	-3	0	1	.	-3
CN(CCCCOc1ccc(F)cc1)Cc1ccccc1	-7	50	-1	-2	6	2
COc1ccc2sc(N(CCCN(C)C)C(=O)c3ccc(C(=O)c4ccccc4)cc3)nc2c1	5	54	0	2	19	-5
CC(C)N(Cc1nc(-c2ccccc2)no1)C(=O)c1ccc2c(c1)OCO2	2	4	-2	.	.	0
CN1c2ccccc2N(C)C1(C)c1cccc2ccccc12	5	58*	-1	-2	.	-6
COc1cc2nc(SCc3ccc(Cl)cc3Cl)n(Cc3cccs3)c(=N)c2cc1OC	-1	77*	-1	-1	.	-6
CCC12CCC3c4ccc(O)cc4CCC3C1CC(O)C2O (centres undefined)	1	.	0	0	-3	.
COc1ccc(-c2ccc(-c3noc(-c4cccs4)n3)c(OC)n2)cc1	-1	10	3	1	-12	-4
O=C(NNC(=O)c1cc(Cl)ccc1O)c1cccs1	1	-13	0	-3	.	-1
CCn1c(CC(=O)Nc2ccc(Cl)cc2)nnc1SCC(=O)N1CCOCC1	1	-13	0	-1	.	-2
COc1cc(C(=O)Nc2ccc3c(c2)N(C(=O)CCN(C)C)c2ccccc2CC3)cc(OC)c1OC	-4	79*	-1	-1	34	-2
CCn1c2ccccc2c2cc(NC(=O)c3cc(OC)c(OC)c(OC)c3)ccc21	-4	57*	-1	2	.	-4
O=C(Nc1nc(-c2ccccn2)cs1)C1CC1	-2	-16	-1	-1	7	-5
CC1Cc2cc(/C(O)=C3/C(=O)C(=O)N(CCN4CCOCC4)C3c3cccc(Cl)c3)ccc2O1 (centres undefined)	-6	-13	3	11*	10	1
COc1cc(OC)c2cc(C(=O)N/N=C/c3cccc(OC)c3O)[nH]c2c1	8	22	1	-3	55*	-6
Cc1ccc(N/C(N)=N/c2nc(C)cc(N3CCCCC3)n2)c(C)c1	2	69*	-2	0	39	-5
COc1cccc(-c2cc3nc4c(c(NCC(C)(C)CN(C)C)n3n2)CCCC4)c1	-3	61*	0	-1	31	-6
CCOc1ccc(C(=O)Nc2c(C(N)=O)oc3ccccc23)cc1	-3	-1	-2	2	.	0
O=Cc1ccc(Sc2nnc(-c3ccccc3)o2)c([N+](=O)[O-])c1	.	17	-3	.	.	-6
SMILES	Rev-erbA mod	T cruzi repl	iPSC survival up	PG9 Ab binder	TAG inh	beta cell repl
COc1ccccc1CNC(=O)/C=C/c1ccc(Br)o1	-29	-8	1	-1	51*	1
COc1ccc(C(=O)/C=C/C(=O)N(CC(=O)NC2CCCCC2)Cc2ccccc2)c(O)c1	1	60*	-3	1	25	.
Cc1sc2nc(-c3ccco3)oc(=O)c2c1C	3	-4	2	4	-4	-1
O=[N+]([O-])c1ccc(/C=[N+](\[O-])CCO)o1	1	59*	0	-2	.	1
Cc1cc2ccccn2c1C(=O)c1cc([N+](=O)[O-])cc([N+](=O)[O-])c1	6	65*	0	0	-9	-1
Cc1cc(C)n2nc(-c3ccsc3-n3c(C)ccc3C)cc2n1	-27	55*	-1	-3	-6	0
CCCCCC(=O)Nc1cc(S(=O)(=O)N2CCOCC2)ccc1N1CCN(C)CC1	-2	64*	0	-1	-14	-1
O=C(NNc1ccccc1)C(=O)NNS(=O)(=O)c1ccc([N+](=O)[O-])cc1	-5	61*	0	-5	.	1
Clc1ccc(OCCN2CCOCC2)cc1	-2	-3	-1	-1	.	-1
COCCN(Cc1ccccc1)C(=O)C1CCN(S(=O)(=O)c2ccc(OC)c(OC)c2)CC1	-4	-10	0	-3	7	3
CNC[C@@H](CC1CCCCC1)NC[C@H](CC(C)C)NCCc1cccc(C(F)(F)F)c1	-1	47	-3	-1	134*	-8
O=C(Nc1ccccc1N1CCN(C(=O)c2ccc(Cl)cc2)CC1)c1cccc([N+](=O)[O-])c1	0	55*	0	-5	12	-5
CCC12CN3CC(CC)(CN(C1)C3c1ccc([N+](=O)[O-])o1)C2=O (centres undefined)	2	60*	-2	-1	.	0
COc1ccc(OC)c(Nc2c3c(nc4ccccc24)CCC3)c1	-5	59*	-1	-1	.	-4
Cn1c(N)c(C(=O)COC(=O)c2cc(C3CC3)nc3ccccc23)c(=O)n(C)c1=O	0	-1	1	1	-11	3
CC1=C(c2ccccc2)C(=O)C(C)(C)CC1=O	-1	.	.	0	.	.
COC(=O)c1cnc(N2CCCN(S(=O)(=O)c3ccc(C(F)(F)F)cc3)CC2)nc1C(F)(F)F	12	55*	-1	-1	2	-3
CS(=O)(=O)N(CC(=O)Nc1ccc(CC#N)cc1)c1ccc(C23CC4CC(CC(C4)C2)C3)cc1	-2	70*	-1	1	.	-5
COc1ccc(CCC(=O)NCc2ccccc2OC)cc1	-1	-2	1	0	.	-2
C/C(=C\CNc1ncnc2nc[nH]c12)CO	1	-15	-1	-2	.	-2
CC(=O)Nc1ccc(CN2CCCC(C(=O)c3cccc(C(F)(F)F)c3)C2)cc1 (centres undefined)	6	20	6	-1	.	1
Cc1ccc(NC(=O)c2cc(-c3ccc4c(c3)OCO4)on2)cc1	11	-7	1	0	.	1
Cc1ccc(C(=O)NN2C(=O)/C(=C/c3cn(C)c4ccccc34)SC2=S)cc1	9	.	2	-2	.	.

Screening data (PubChem)
